# Sampled rows, rich in hits. Any-hit rate of the full collection: about 3.3%.
# Arr AP2 block – human beta-arrestin and AP2 interaction inhibition; inhibition, % at 10 µM; hit rate 0.31% among 340,000; FITC-arrestin peptide / GST-AP2 beads, flow cytometry; AP2 beta2 appendage carries R879A mutation;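 active means inhibition above a set limit, near 3 SD of compounds lacking own fluorescence, cut at about 54% in these data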;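 further: plate controls were DMSO wells for no effect and 5 µM unlabelled arrestin peptide for full effect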
#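 Material – GST-tagged AP2 beta2-adaptin appendage (R879A) on 4 µm glutathione beads · Probe or stimulus – fluorescein-tagged arrestin peptide at 50 nM final · Timing – 12 min plus 1 h, RT · Detection – bead flow cytometry, FITC channel · Read-out basis – inhibition as reduced fluorescein signal on beads, percent · Medium – PBS plus Tween 20 (0.05%) and BSA (0.1%)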
# Exocytosis inh – lytic granule exocytosis inhibition | TALL-104 LAMP-1 surface exposure, flow cytometry; cells stimulated with thapsigargin and PMA | inhibition, % at 10 µM | hit rate 0.66% among 360,000 | AID 651702;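 active means inhibition above about 55%, limit read from the data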
# ATG4B inhibitor – inhibitors of human ATG4B cysteine protease | ATG4B cleavage of LC3-PLA2, NBD-HPC fluorescence, 1 h | inhibition, % at 8.33 µM | hit rate 0.51% among 340,000 | AID 504462; in the data active means inhibition above about 40%
# CendR NRP1 mod – NRP-1/CendR interaction modulation | O14786 | hit rate 0.85% among 360,000 | FAM-RPARPAR peptide binding to NRP-1, fluorescence polarization | inhibition, % at 25 µM;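 active means inhibition or corrected inhibition above about 18%, plus a signal ratio from 0.5 to 1.5, limit read from the data, passing the limit was not always enough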
# ABCB6 inh MLPCN – inhibitors of human ABC transporter ABCB6. K562-ABCB6 porphyrin accumulation, flow cytometry, 1 h; active compounds read low. fluorescence ratio to DMSO, % at 10 µM. hit rate 0.19% among 360,000;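 active means fluorescence ratio to DMSO below 75%, the collection mean minus 3 SD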;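 further: signal is porphyrin accumulated inside mitochondria; 100% equals median channel fluorescence of DMSO control wells; lower ratio means ABCB6 inhibition with less porphyrin fluorescence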
# Myeloid diff 2 – promotes myeloid progenitor differentiation; ER-HoxA9 myeloid progenitors, lysozyme-GFP differentiation, flow cytometry; calls only at 10 µM; hit rate 1% among 360,000; AID 624256;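 active means normalized GFP-positive differentiation at or above the plate's own cutoff, the solvent-only control mean plus 3 SD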;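 further: cells exposed to compound for four days before flow analysis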
# * marks the source's active call; other numbers are inactive results; i = inactive; / = not tested or not shown; + = active, no number.
SMILES,Arr AP2 block,Exocytosis inh,ATG4B inhibitor,CendR NRP1 mod,ABCB6 inh MLPCN,Myeloid diff 2
COc1ccccc1Nc1nc(Cl)nc(Nc2ccccc2OC)n1,-15.1,-0.3,-9.4,26.1*,97.0,i
COc1ccc(CC(=O)NNC(=O)c2ccccc2)cc1OC,2.1,0.2,-2.6,1.5,90.0,i
Cc1sc2ncnc(N3CCN(Cc4ccccc4)CC3)c2c1-c1ccccc1,-1.4,63.2*,7.6,-4.3,96.0,i
COc1ccccc1C(=O)N/N=C(\C)c1cccnc1,6.0,-2.1,-8.4,-0.9,98.0,i
O=C(COC(=O)c1ccc(S(=O)(=O)Nc2ccccc2)cc1)NCCC1=CCCCC1,5.9,3.0,-6.9,-2.4,98.0,i
CC(C)c1cc(Cn2c3ccccc3c(=O)n2C(C)Cn2cc(-c3ccccc3)nn2)on1 (centres undefined),/,-3.4,/,9.3,/,i
O=C(c1cnn(-c2ccccc2)c1)c1cc(F)ccc1O,7.6,-10.4,12.6,-4.4,96.0,i
CC(=O)Nc1ccc(NC(=O)COC(=O)[C@@H]2CCCN2C(=O)c2cccs2)cc1,-18.1,-0.9,4.2,3.8,103.0,i
CCc1cccc(N(C(=O)c2csnn2)C(C(=O)NC(C)(C)C)c2ccncc2)c1 (centres undefined),18.4,6.2,-3.7,2.4,100.0,i
Cc1cc(C)c(-c2nc3ccccc3s2)[nH]1,13.2,11.5,3.5,-41.7,118.0,+
Cc1ccc(-n2c(O)c(/C=N/Nc3ccc(S(=O)(=O)N4CCOCC4)cc3[N+](=O)[O-])c3ccccc3c2=O)c(C)c1,22.5,-0.4,17.1,46.2*,91.0,i
COc1cc(C2Nc3ccc4ccccc4c3C3=C2C(=O)CC(C)(C)C3)ccc1OC(C)C(=O)O (centres undefined),-0.2,1.8,-3.1,-7.8,93.0,i
O=C(Nc1nnc(CCN2CCOCC2)s1)C1CCCCC1,-2.3,2.8,2.3,37.2*,96.0,i
COC(=O)Nc1nc2ccc(-c3n[nH]c(=O)c4ccccc34)cc2[nH]1,-1.5,5.0,-8.4,-2.6,104.0,+
CCOC(=O)c1cnc2c(C)cccc2c1NCc1ccco1,6.5,-2.9,-9.6,19.6,101.0,+
Cc1nc(Nc2ccc(S(N)(=O)=O)cc2)oc1C,-2.2,-1.9,3.2,25.9*,98.0,i
O=C(CNC(=O)c1ccccc1F)NNC(=O)c1ccccc1O,1.0,-2.5,1.6,2.0,97.0,+
CC(=O)Nc1ccc(CCNC(=O)c2ccc3ccccc3c2O)cc1,28.1,-2.6,-0.6,-1.6,95.0,i
O=C(O)/C=C/C(=O)Nc1ccc(OCc2ccccc2)cc1,-2.8,-3.3,9.1,22.1*,105.0,i
COc1cc(/C=N/N=C2\CC3CCC2(C)C3(C)C)ccc1O (centres undefined),1.8,-1.7,-4.9,22.6*,97.0,i
COc1ccc(CCN2C(=O)c3[nH]nc(-c4ccccc4O)c3C2c2cccc(Cl)c2)cc1 (centres undefined),14.3,62.3*,7.5,-7.0,107.0,i
COC(=O)c1ccc(C)c(NC(=O)Cc2coc3cc(OC)ccc23)c1,4.8,4.5,-9.5,31.7*,102.0,+
C=CCN(c1ccccc1OC)S(=O)(=O)c1cccc(C(=O)NCc2ccco2)c1,16.7,23.6,-5.4,-14.1,101.0,i
CCOC(=O)N1CCC(NC(=O)c2cc(S(=O)(=O)N(CC)CC)ccc2F)CC1,-10.4,-1.5,13.6,-10.5,99.0,i
Cc1ccc(Oc2nc3ccccn3c(=O)c2/C=C(\C#N)C(=O)NC2CCS(=O)(=O)C2)c(C)c1 (centres undefined),-3.7,78.8*,-2.3,-5.8,101.0,i
CC(=O)N1c2ccccc2C2CCCC[C@H]21 (some centres undefined),-3.4,-4.2,0.0,6.9,98.0,i
NN(Cc1ccccc1)C(=S)Nc1ccc(Cl)c(Cl)c1,12.6,61.1*,34.1,-4.7,95.0,i
N#C/C(C(=O)NCCc1ccccc1)=C1/N=C(NC(=O)c2cccs2)c2ccccc21,23.6,10.4,-4.7,-32.2,121.0,i
Cc1ccc(OCc2ccc(C(=O)NN)o2)c([N+](=O)[O-])c1,2.2,-5.3,-4.5,-9.1,96.0,i

# Compound activity as filed in PubChem BioAssay.
